Most compounds without a hit are left out; they make up all but 3.2% or so of the library.
PLK1 kinase inh: inhibitors of human PLK1 kinase | P53350 | recombinant PLK1 kinase, TR-FRET peptide phosphorylation | inhibition, % at 10 µM | hit rate 0.53% among 97,000 | AID 619;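 active = inhibition of 50% or more in the single-concentration screen; inactive = inhibition below 50%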;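 note: 0% = DMSO max control and 100% = H-89 dihydrochloride min control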
FAK inh: blocks human focal adhesion kinase activity. inhibition, %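 (tested at 7 µM)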. biochemical FAK kinase activity assay. hit rate 0.84% among 97,000; in the data active = inhibition above about 19%;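 note: 0% = DMSO and 100% = reference compound high control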
Rev-RRE block: inhibitors of HIV-1 Rev-RRE RNA interaction | P05866 | Rev peptide-RRE RNA binding, FRET | inhibition, % at 8 µM | hit rate 0.79% among 97,000;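 active = inhibition above the screen-wide mean plus 3 SD, cut at about 35% in these data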;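 note: 0% = median DMSO wells and 100% = median Neomycin B control wells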
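Test system: Cy5-tagged RRE RNA duplex with fluorescein-tagged Rev peptide; Probe or stimulus: labelled Rev peptide; Schedule: 5 min preincubation and 15 min binding, 25 °C; Signal: FRET fluorescence readout; Evaluation: % inhibition from 671/540 nm acceptor-to-donor ratio, scaled between controls; Control set: DMSO and neomycin B.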
DAT uptake mod: modulates human dopamine transporter uptake under cocaine | LLC-PK1 hDAT cells, [14C]-dopamine uptake with cocaine IC80; actives deviate in either direction | B-score at 10 µM | Q01959 | hit rate 1.3% among 110,000;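 active = Z score or B-score, a plate-position-corrected score, falls beyond the plate's 99.7% confidence bounds, in either direction; inactive = both scores lie inside the 99.7% bounds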;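 note: scored against the spread of the other compound wells on the same plate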
EphB4 ephrin blk: EphB4-ephrin-B2 interaction antagonism; hit rate 0.15% among 97,000; inhibition, % at 7 µM; EphB4 LBD / TNYL-RAW-Alexa532 peptide, fluorescence polarization; P54760;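 active = inhibition above the screen-wide mean inhibition plus 3 SD, cut at about 15% in these data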;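 note: 0% = DMSO wells and 100% = excess unlabeled TNYL-RAW peptide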
PLK1 PBD inh: blocks phosphopeptide binding to human Plk1 polo box domain; P53350; Plk1 PBD phosphopeptide binding, fluorescence polarization; inhibition, %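 (tested at about 20 µM)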; hit rate 0.13% among 97,000; AID 693; in the data active = inhibition above about 34%, passing the limit was not always enough
* hit, by the source's call; / = no result given; [ ] = another dose, or the depositor's remark.

SMILES	PLK1 kinase inh	FAK inh	Rev-RRE block	DAT uptake mod	EphB4 ephrin blk	PLK1 PBD inh
C=CCNC(=O)C1CC2Cn3c(nc4cc5ccccc5cc43)C2N1C (stereo unspecified)	/	/	/	0.41	/	/
Cc1ccc(-c2nnc(N3CCN(C(=O)c4ccco4)CC3)c3ccccc23)cc1	/	/	/	2.9*	/	/
Cc1ccc(S(=O)(=O)N(C)Cc2ccc(-c3nnc4n3CCC4)cc2)cc1	-12	0	7	2.2*	3	-42
CC(C)c1ccc(/C=C2\CC/C(=C\C=N\N(C)C)C2=O)cc1	-15	0	46*	/	1	-17
CCCC1=C(C(=O)OCC)C(c2cc(Cl)cc(OC)c2OCc2ccccc2)NC(=O)N1 (stereo unspecified)	-6	1	3	0.056	3	-25
O=S(=O)(Nc1ccc(O)c(CN2CCCCC2)c1)c1ccccc1	-9	0	5	1.6*	8	23
CCCS(=O)(=O)c1c(S(=O)(=O)CCC)c2c(C)cccn2c1C(=O)OC	-8	-3	0	1.4*	6	-3
COc1ccc(-n2c(C)cc(C(=O)Cn3c(NCCO)nc4ccccc43)c2C)cc1	-9	9	-6	2.1*	-7	-15
O=C(O)CSc1nnc(-c2ccncc2)n1-c1ccc(Cl)cc1	-7	-2	9	-1.5	-1	1
Cc1cccc(NC(=S)N/N=C/c2ccc([N+](=O)[O-])s2)c1	-7	-5	6	0.36	8	1
CC(=O)c1ccc(NC(=O)Nc2cccc(Cl)c2)cc1	-2	3	8	-3.9*	-12	0
CCc1cc[n+](-c2nc([O-])sc2C=O)cc1	-5	-1	46*	-0.22	0	-13
CCn1c(CNC(=O)Cc2ccc(OC)cc2)nnc1SCC(=O)Nc1nccs1	-7	2	0	-0.73	-4	1
O=C(CS(=O)(=O)Cc1ccccc1)Nc1ccc(Cl)cn1	-1	0	6	0.52	5	-16
Cc1ccc(S(=O)(=O)N2CCN(C(=O)CSc3ncc(C(F)(F)F)cc3Cl)CC2)cc1	-8	2	5	1.6	-6	-16
CCCC1=NN2C(=N)/C(=C\c3ccc(SCc4ccco4)o3)C(=O)N=C2S1	-48	11	36*	0.47	-14	-38
O=C(NC1CCCCC1)C(c1ccco1)N(Cc1cccnc1)C(=O)C1COc2ccccc2O1 (stereo unspecified)	-11	1	2	1	-3	7
Nc1c(C(=O)Nc2nccs2)sc2nc(-c3cccs3)cc(C(F)(F)F)c12	-37	-1	104*[fluorescence artefact?]	/	2	-10
CCCCCC(/C=N/Nc1ccc(S(=O)(=O)N2CCOCC2)cc1[N+](=O)[O-])=C\c1ccccc1	-12	0	11	1.6	-2	6
Cc1ccc(C)c(Cn2nnc3c(=O)[nH]c(C4CCCN(C(=O)C5CCCCC5)C4)nc32)c1 (stereo unspecified)	-3	-1	-4	4*	0	9
COc1ccc(C2C(C(=O)c3cccs3)=C(O)C(=O)N2c2nncs2)cc1 (stereo unspecified)	-1	-4	102*[fluorescence artefact?]	0.61	-9	-4
CC(C)CC(OC(=O)c1ccco1)C(=O)NC1CCCCC1 (stereo unspecified)	-10	-1	2	-0.78	-13	2
CSC(=NC#N)N1CCN(c2cccc(Cl)c2)CC1	-13	1	3	1.7	15	-6
CN=Cc1sc2ccccc2c1O	-8	-5	1	0.4	1	-10
COc1ccc(C(=O)Nc2cccc3c2C(=O)NC3=O)cc1S(=O)(=O)N1CCOCC1	-7	-1	0	/	-8	8
SMILES	PLK1 kinase inh	FAK inh	Rev-RRE block	DAT uptake mod	EphB4 ephrin blk	PLK1 PBD inh
CC1CCc2cccc3c2N1c1cc(C#N)c(C#N)cc1O3 (stereo unspecified)	-4	3	40*	-0.29	-7	1
Cc1ccc(S(=O)(=O)NCC(=O)N(CC(=O)NC2CCCCC2)CC2CCCO2)cc1 (stereo unspecified)	-3	-2	2	-0.048	-12	-6
CN(C)/C=C(\C#N)C(=O)Nc1ccc(F)cc1	-3	-3	12	-2.2*	6	-31
CCC(=O)N1CCc2cc(Br)cc(S(=O)(=O)N3CCCCCC3)c21	-9	-2	3	-0.0079	-2	-12
O=C(c1ccco1)N1CCN(C(=O)c2ccc(COc3ccc4c(c3)CCC4)o2)CC1	-9	2	5	3.7*	0	-3
Cc1cc2c(cc1C)NC(c1cccnc1)C1=C(CC(C)(C)CC1=O)N2 (stereo unspecified)	-5	-1	10	-0.95	4	12

Source: PubChem
